Test results published in the EternaBench riboswitch data.

Test system: MS2 coat protein
Assay: apparent Kd, MS2 coat protein; higher = weaker binding; RNA-MaP array; FMN 200 µM where present
Summary of the method: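 The apparent Kd comes from binding curves fitted cluster by cluster, filtered, and summarised as a median. Those curves followed SNAP-549-labelled MS2 coat protein from 0.7 or 1.5 nM, doubling to 3 µM, on Illumina sequencing-chip clusters where stalled E. coli RNA polymerase had transcribed the designs, without and then with constant ligand. The buffer was 100 mM Tris-HCl pH 7.5, 80 mM KCl, 4 mM MgCl2, BSA, DTT, yeast tRNA and Tween-20, and green signal was normalised to red-channel RNA signal and control-cluster median Fmax.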

[1] = designed as: OFF switch for flavin mononucleotide, no ligand
[2] = ligand present: flavin mononucleotide, designed as: OFF switch for flavin mononucleotide
[3] = designed as: ON switch for flavin mononucleotide, no ligand
[4] = ligand present: flavin mononucleotide, designed as: ON switch for flavin mononucleotide

Sequence	apparent Kd [1] [nM]	apparent Kd [2] [nM]	apparent Kd [3] [nM]	apparent Kd [4] [nM]
AUAAUUUUAUAUAUCAUUUUAAUCAGAAGGCAUAACAUGAGGAUCACCCAUGUAAAUUAAUGUUAUGAGGAUAUGAUUUGGUUA	26.1	147		
AACCGGGAGAAGCAGGAUAUUGCCUCUUCAACAUGAGGAUCACCCAUGUAAGUAAAUUGACGAUACAAGAAGGGCUGCUCCUUAC			118	38.1
GGAUAGGACAGAGGAUAUACGUGCUAGAGAUACUAGCUACAAAUCCUUACAUGAGGAUCACCCAUGUAGAAGGCUGUCCUAUCG	19.3	38.3		
AAAAAGGCAGGAUAUACAAAAAAGAGAAGAGAGGAGGAGGGACAUGAGGAUCACCCAUGUAGAAGGGCCAAAAA	31.5	37.4		
GCUGCAUAGGCAGGAUAUGCAAACAUGAGAUGAAAAUACAUCUCAUGUACAUGAGGAUCACCCAUGUAGAAGGGCCUGUGCAGU	14.9	15.5		
UGGUACAUGGGAGGAUAUGGGUUGAUAACAUGAGGAUCACCCAUGUUAAAUAUCCCGAGAGGGAACUAGAAGGCCCAUGUACCU			643	46
UUUUACGGAGGAUAUACAUUUUUUUUAUUAUCCUCAUUAUUACAUGAGGAUCACCCAUGUAGAAGGCCGAUUUU	42.6	173		
ACUGGUCGAGGAUAUACAAUCGUGCUUCGGCACGUAAGAUCACAUGAGGAUCACCCAUGUAGAAGGCGACCAGU	60.3	743		
AGCUACGUUUCGUAGCAGUGUCAUCGAGAAGGCCUCAUUACAUGAGGAUCACCCAUGUAAGCAUGGGAGGAUAUCGAUGAUACA			36.5	15.6
GUCAGCUCGUGAGGAUAUACAACACUGCUUCGGCAGUGUUUUAAGAUCACAUGAGGAUCACCCAUGUAGAAGGCACGAGCUGAU	6.29	44		
AUAUGAUAGAUAGGAUAUACAGAUAAAUAAUAAGUAGAAGGAUCAAAUGGAAAUUAUACAUGAGGAUCACCCAUGUUUUUGAAU			29	22.4
GGACAUGUACAGAAGGGCAAUUUAUUUAUUGAUUAUUUAGUUCUGUUUUGCAGGAUAUGUAAAACAUGAGGAUCACCCAUGUCC			188	105
CUUGUGUAAGGAUAUCGAGUAGAACGCUCGAGUUCUGAGCUCGAGAAGGUACAUGAGGAUCACCCAUGUUAAAA	40.1	66.2		
CUGAGGAAAGGAUAUACAUCAAACUCCUCAUCCUCGAAAGAACAUGAGGAUCACCCAUGUAGAAGGUUCGCGGU	37.2	29.8		
CGGACGUCAGGAUAUCUGAUGUCUAACUUCGGUUAGACAUCAGAGAAGGGACAUGAGGAUCACCCAUGUCCGAG	22.2	16.9		
GGGUACAUCGGAGGAUAUCAUGUAAAUACAUGAGGAUCACCCAUGUCGAUGUAGACAUCGGAGAUUGAGAAGGCCGAUGUACCG			1400	52
GUGUACAGAGGAUAUACAAGAGGAGUUACGAAAGUAACUUCACAUGAGGAUCACCCAUGUAGAAGGCUGUACAC	24.6	39.5		
UUCUUACAUGAGGAUCACCCAUGUCAGGAUAUCUCCUCACUGCGCUUGCGCAGUGGAUAGAGAAGGGACAGGCU	56.8	50.1		
AAAUAAAGCAGUGUAUUAAGAUCACAUGAGGAUCACCCAUGUAGAAGGCUCGAGCAAAAUGCUCGAGAGGAUAUACAACACUGC	10.2	195		
UCCUACAUGGGAGGAUAUCCUCAUGAGACAUGAGGAUCACCCAUGUAUUAUAAGCCGAAAGGCAAGGAGAAGGCCCAUGUAGGU			34.9	18
CUCAGCUCGUCAGGAUAUACGUCACUGCGUCAGCAGUGUGGUAAGAUCACAUGAGGAUCACCCAUGUAGAAGGGACGAGCUGAU	13.7	278		
AUGGAACAUGAGGAUCACCCAUGUGAGGAUAUCGUCGGCGCGCUUGAAACGAGCUGCCCGAGAAGGCACAGUGG	160	238		
GCACUGGAUGUAGGAUAUCAGGACGAUAAGUCCUGAGAAGGACAUGAGGAUCACCCAUGUAAAAACUUCCCAGUGCAUAAUAUA	15.4	18		
GGGCUGUCAGGAUAUGGGCUCGGGCUCGAAAGGGCUCGGGCUCAGAAGGGACAUGAGGAUCACCCAUGUGGCCC	35.7	32.8		
GAAUAAUUGAUCCAAUUUUACAACAUGAGGAUCACCCAUGUGCAGGAUAUCGUGUGUGUUAUAUACGAGAAGGGCAAGAACUGU	381	448		
GUAGCAAUCGGAGGAUAUUCAUACCGGAAACGGACAUGAGGAUCACCCAUGUGGCGAAAGCCUUGGGAGAAGGCCGAUUGCUAC			614	21.2
GUGGUGCUAAAGAAGCACAUGAGGAUCACCCAUGUGCCGACACAGGAUAUCGACCGCGUUGGCGUCGAGAAGGGUGAGCCUACU			63.4	34.4
AGAGCCUCGUGAGGAUAUACAUGAGGAUCACCCAUGUAAAUGGAAUAACGGAGGAAACUCCGAAUGUAGAAGGCACGAGGCUCA	79.9	966		
